Laboratory results published in ChEMBL document CHEMBL4837222, “Design and synthesis of novel benzothiophene analogs as selective estrogen receptor covalent antagonists against breast cancer” (Eur J Med Chem, 2021).
Active and inactive are the calls of the source. No cut-off for these calls is given here.

Experiments:
Ishikawa [1] = experiment: Antiproliferative activity against human Ishikawa cells assessed as reduction in cell growth incubated for 48 hrs by CCK8 assay; format: functional, cell-based
How it was run: (§1)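 CCK-8 viability assay. Cells seeded at 4000/well in 10% FBS medium for 24 h, then given compound diluted from DMSO stocks into 2% FBS medium at 100, 50, 25, 12.5, 6.25 and 3.125 µM (0.1% DMSO final). After 48 h, CCK-8 was added (0.5 mg/mL) for 2 h at 37 °C and OD450 read. Triplicates; IC50 fitted from mean viability.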

MDA-MB-231 = experiment: Antiproliferative activity against human MDA-MB-231 cells assessed as reduction in cell growth incubated for 48 hrs by CCK8 assay; format: functional, cell-based; conditions: MDA-MB-231, 48 h; how it was run: as §1
MCF7 [2] = experiment: Antiproliferative activity against human MCF7 cells assessed as reduction in cell growth incubated for 48 hrs by CCK8 assay; format: functional, cell-based; conditions: MCF7, 48 h; how it was run: as §1
[3] = Half life in rat liver microsomes; format: ADME, Microsome
[4] = Intrinsic clearance in rat; format: ADME
Ishikawa [5] = experiment: Potency index, ratio of raloxifene IC50 to test compound IC50 for human Ishikawa cells assessed as reduction in cell growth incubated for 48 hrs by CCK8 assay; format: functional
MCF7 [6] = experiment: Potency index, ratio of raloxifene IC50 to test compound IC50 for human MCF7 cells assessed as reduction in cell growth incubated for 48 hrs by CCK8 assay; format: functional
MCF7 [7] = experiment: Downregulation of ERalpha expression in human MCF7 cells at 0.5 uM incubated for 24 hrs by Western blot assay; format: functional, cell-based
How it was run: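 MCF-7 cells were kept in phenol red-free DMEM/F12 with 10% serum for 72 h before plating, then treated at 125, 250 and 500 nM for 24 h. Cells were lysed in RIPA buffer, protein was measured by BCA, and equal amounts were run on 10% SDS-PAGE and transferred to PVDF. ERα band intensity was normalized to GAPDH in each repeat.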

[8] = Half life in rat plasma; format: ADME, cell-free
[9] = target: T1, Estrogen receptor (Homo sapiens) (UniProt P03372); experiment: Covalent antagonist activity at ERalpha in human MCF7 cells assessed as decrease in estradiol-induced TFF1 mRNA expression level at 0.25 to 10 uM measured after 24 hrs by RT-PCR analysis; format: cell-based; conditions: filed as antagonist, dose 0.25-10 µM
T1 sequence (whole entry): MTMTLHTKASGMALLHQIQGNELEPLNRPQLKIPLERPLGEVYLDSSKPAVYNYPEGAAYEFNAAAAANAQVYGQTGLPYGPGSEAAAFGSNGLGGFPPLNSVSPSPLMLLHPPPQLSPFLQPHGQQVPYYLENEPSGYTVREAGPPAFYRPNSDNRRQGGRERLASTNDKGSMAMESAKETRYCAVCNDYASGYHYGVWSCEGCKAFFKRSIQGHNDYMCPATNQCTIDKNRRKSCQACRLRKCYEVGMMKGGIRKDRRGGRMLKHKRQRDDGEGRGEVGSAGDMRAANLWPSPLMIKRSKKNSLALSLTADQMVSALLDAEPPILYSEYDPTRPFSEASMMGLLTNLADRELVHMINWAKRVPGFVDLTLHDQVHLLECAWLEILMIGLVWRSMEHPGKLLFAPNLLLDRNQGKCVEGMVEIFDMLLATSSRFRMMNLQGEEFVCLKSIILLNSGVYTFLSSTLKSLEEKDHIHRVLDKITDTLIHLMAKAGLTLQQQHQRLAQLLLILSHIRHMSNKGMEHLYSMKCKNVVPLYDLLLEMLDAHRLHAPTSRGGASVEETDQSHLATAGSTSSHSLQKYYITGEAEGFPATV
How it was run: (§2)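 MCF-7 cells stimulated with estradiol, then co-incubated 24 h with compound at 0.25, 0.5, 1 and 10 µM. RNA was reverse-transcribed and GREB1 or TFF1 measured by SYBR Green qPCR: 95 °C 10 min, then 40 cycles of 95 °C 5 s, 60 °C 60 s, 95 °C 15 s. Normalised to GAPDH, ΔΔCT method.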

[10] = target: T1, Estrogen receptor (Homo sapiens); experiment: Covalent antagonist activity at ERalpha receptor in human ishikawa cells assessed as suppression of E2-stimulated PGR expression at 0.25 to 10 uM measured after 3 days by RT-PCR analysis; format: cell-based; conditions: filed as antagonist, dose 0.25-10 µM, time 3.0 day
How it was run: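 Ishikawa cells stimulated with E2 and exposed 3 days to compound at 0.25, 0.5, 1 and 10 µM. PGR mRNA quantified by SYBR Green real-time PCR, normalised to GAPDH, ΔΔCT method.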

[11] = target: T1, Estrogen receptor (Homo sapiens); experiment: Covalent antagonist activity at ERalpha in human MCF7 cells assessed as decrease in estradiol-induced GREB1 mRNA expression level at 0.25 to 10 uM measured after 24 hrs by RT-PCR analysis; format: cell-based; conditions: filed as antagonist, dose 0.25-10 µM; how it was run: as §2

SMILES | IC50 (Ishikawa [1]) [µM] | IC50 (MDA-MB-231) [µM] | IC50 (MCF7 [2]) [µM] | further results
C/C=C/C(=O)N1CC(Oc2ccc(Oc3c(-c4ccc(F)cc4)sc4cc(O)ccc34)cc2)C1 | 9.4 | > 50 | 28 | –
O=C(/C=C/CNCCOc1ccc(Oc2c(-c3ccc(F)cc3)sc3cc(O)ccc23)cc1)N1CCCCC1 | 8.43 | > 50 | 16.4 | –
CN(C)C(=O)/C=C/CN1CC(Oc2ccc(Oc3c(-c4ccc(F)cc4)sc4cc(O)ccc34)cc2)C1 | 11.2 | > 50 | 22.3 | –
O=C(c1ccc(F)cc1)C1CCN(CCn2c(=O)[nH]c3ccccc3c2=O)CC1 [KETANSERIN] | – | – | – | half-life [3]: 18.8 min; CLint scaled [4]: 132 mL/min/kg
O=C(/C=C/CN1CC(Oc2ccc(Oc3c(-c4ccc(F)cc4)sc4cc(O)ccc34)cc2)C1)N1CCOCC1 | 9.84 | > 50 | 8.9 | Ratio IC50 (Ishikawa [5]): 1.26; Ratio IC50 (MCF7 [6]): 2
C=CC(=O)N1CC(Oc2ccc(Oc3c(-c4ccc(F)cc4)sc4cc(O)ccc34)cc2)C1 | 12.3 | > 50 | 23.5 | –
CN(C)C(=O)/C=C/CNCCOc1ccc(Oc2c(-c3ccc(F)cc3)sc3cc(O)ccc23)cc1 | 11.9 | > 50 | 13.8 | –
O=C(/C=C/CN1CC(Oc2ccc(Oc3c(-c4ccc(F)cc4)sc4cc(O)ccc34)cc2)C1)N1CCC1 | 5.45 | > 50 | > 25 | –
C=C(C)C(=O)N1CC(Oc2ccc(Oc3c(-c4ccc(F)cc4)sc4cc(O)ccc34)cc2)C1 | 14.2 | > 50 | > 25 | –
C[C@]12CC[C@@H]3c4ccc(O)cc4C[C@@H](CCCCCCCCC[S+]([O-])CCCC(F)(F)C(F)(F)F)[C@H]3[C@@H]1CC[C@@H]2O (some centres not stated) | – | – | – | inhibition (MCF7 [7]): inactive
CC/C(=C(\c1ccccc1)c1ccc(OCCN(C)C)cc1)c1ccccc1 [TAMOXIFEN] | 16.8 | > 50 | – | –
CC(Cc1cccc(C(F)(F)F)c1)NCCOC(=O)c1ccccc1 (configuration not stated) [BENFLUOREX] | – | – | – | half-life [8]: 28.3 min
CNC(=O)/C=C/CNCCOc1ccc(Oc2c(-c3ccc(F)cc3)sc3cc(O)ccc23)cc1 | 15.5 | > 50 | 16.1 | –
C=CC(=O)NCCOc1ccc(Oc2c(-c3ccc(F)cc3)sc3cc(O)ccc23)cc1 | > 25 | > 50 | 23 | –
O=C(CCCNCCOc1ccc(Oc2c(-c3ccc(F)cc3)sc3cc(O)ccc23)cc1)N1CCC1 | > 25 | > 50 | > 25 | inhibition [9]: Active; inhibition [10]: Active; inhibition [11]: Active
O=C(/C=C/CN1CC(Oc2ccc(Oc3c(-c4ccc(F)cc4)sc4cc(O)ccc34)cc2)C1)N1CCCC1 | 9.15 | > 50 | 8.45 | Ratio IC50 (Ishikawa [5]): 1.35; Ratio IC50 (MCF7 [6]): 2
CNC(=O)/C=C/CN1CC(Oc2ccc(Oc3c(-c4ccc(F)cc4)sc4cc(O)ccc34)cc2)C1 | > 25 | > 50 | > 25 | –
C/C=C/C(=O)NCCOc1ccc(Oc2c(-c3ccc(F)cc3)sc3cc(O)ccc23)cc1 | 12.4 | > 50 | 21.7 | –
O=C(/C=C/CNCCOc1ccc(Oc2c(-c3ccc(F)cc3)sc3cc(O)ccc23)cc1)N1CCOCC1 | 18.6 | > 50 | 8.24 | –
C=C(C)C(=O)NCCOc1ccc(Oc2c(-c3ccc(F)cc3)sc3cc(O)ccc23)cc1 | > 25 | > 50 | > 25 | –
O=C(/C=C/CNCCOc1ccc(Oc2c(-c3ccc(F)cc3)sc3cc(O)ccc23)cc1)N1CCCC1 | 11.2 | > 50 | 7.61 | –
O=C(c1ccc(OCCN2CCCCC2)cc1)c1c(-c2ccc(O)cc2)sc2cc(O)ccc12 [RALOXIFENE] | 12.4 | > 50 | 19.9 | –
